AI-2 QS modul: modulators of Vibrio harveyi AI-2 quorum sensing system; Vibrio harveyi JMH597 AI-2 luminescence/OD600 ratio, 9 h; active compounds read low; strain lacks LuxN and CqsS sensors; 0 = neutral-control median; activity change, % at 7.5 µM; actives 0.4% (n = 300,000); AID 2094; in the data active = activity change below about -75%, passing the limit was not always enough; inconclusive = no clear call, values can overlap the other calls;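 also: luminescence divided by OD600 gain over 9 h not by final OD600 alone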
PHOSPHO1 inh: blocks human PHOSPHO1 phosphatase activity | Q8TCT1 | inhibition, % at 13.3 µM | actives 1.1% (n = 290,000) | recombinant PHOSPHO1, absorbance phosphatase assay; in the data active = inhibition above about 60%
Target sequence (Q8TCT1 whole entry, looked up): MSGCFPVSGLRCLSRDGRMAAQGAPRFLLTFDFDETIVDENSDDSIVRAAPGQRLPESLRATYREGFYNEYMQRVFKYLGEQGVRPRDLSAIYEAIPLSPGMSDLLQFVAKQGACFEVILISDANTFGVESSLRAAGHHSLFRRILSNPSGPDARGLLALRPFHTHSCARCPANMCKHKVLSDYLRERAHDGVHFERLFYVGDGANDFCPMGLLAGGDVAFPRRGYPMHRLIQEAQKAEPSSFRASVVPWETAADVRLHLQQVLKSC
core dimer inh: blocks dimerization of HCV core protein. TR-FRET GST/Flag-core106 dimerization, 1536-well. inhibition, % at 5 µM. actives 0.33% (n = 300,000);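 active = inhibition above the mean of all tested compounds plus 3 SD, set per screening campaign, cut at about 45% in these data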
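Assay system: Tagged HCV core106 pair (GST and Flag) | Buffer or medium: KF-containing HEPES buffer, pH 7.45, DTT, CHAPS, BSA | Also added: Eu donor and XL665 acceptor anti-tag antibodies | Dosing: One concentration, 5 µM, in 0.5% DMSO | Timing: 4 h at 22.5 °C | Technique: TR-FRET 671 and 617 nm emission | Repeats: Singlicate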
HSF-1 act: increases HSF-1 driven luciferase reporter signal | activation, % at 9 µM | actives 1.7% (n = 300,000) | NIH3T3-HGL HSF-1 luciferase reporter, MG132, 8 h; 100% = twice DMSO control signal;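 active = mean replicate activation of at least 50% with a set share of replicates each reaching 50%; inconclusive = only one of those two conditions met; inactive = mean below 50% and too few replicates reaching it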
HSF1 inh: HSF1 inhibition. NIH3T3-HGL HSE-luciferase, MG132-induced, luminescence 8 h; active compounds read low. activity change, negative = inhibition, % at 7.5 µM (by protocol). actives 0.77% (n = 300,000);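 active = more than half of replicate wells show activity change below -50%, luminescence cut by over half; inconclusive = some wells, but at most half, below -50%; inactive = no replicate well below -50%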;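 also: luciferase reports HSF-1 transcriptional activity via heat shock element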
ALR inh: blocks human ALR sulfhydryl oxidase activity; P55789; purified ALR, DTT oxidation, H2O2 HRP-luminol luminescence; inhibition, % (test concentration not listed); actives 3.8% (n = 290,000);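 active = mean replicate inhibition above about 79%, with every replicate also reaching it, limit read from the data; inconclusive = only one of the two criteria met; inactive = mean below limit and not every replicate reaching it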
Target sequence (P55789 whole entry, looked up): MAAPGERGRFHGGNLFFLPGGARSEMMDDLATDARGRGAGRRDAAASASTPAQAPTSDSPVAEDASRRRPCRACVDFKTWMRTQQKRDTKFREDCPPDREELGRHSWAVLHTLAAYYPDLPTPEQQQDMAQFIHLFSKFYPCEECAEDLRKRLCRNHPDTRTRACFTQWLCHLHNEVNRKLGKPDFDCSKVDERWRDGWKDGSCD
JMH597 growth: retest Vibrio harveyi JMH597 growth inhibition; shares compounds with AI-2 QS modul; actives 1% (n = 750); OD600 absorbance, 9 h; lacks LuxN and CqsS sensors; growth inhibition, % at 7.5 µM;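 active = every replicate shows growth inhibition above 50%; inconclusive = at least half, but not all, replicates pass that cutoff; inactive = fewer than half of replicates pass it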
BB721 const-QS lum: retest counter-screen: luminescence loss in constitutive-on quorum sensing strain BB721. actives 95% (n = 750). inhibition, % at 7.5 µM. Vibrio harveyi BB721 luminescence, 9 h. shares compounds with AI-2 QS modul;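 active = inhibition above about 80% in every replicate, not just on average, limit read from the data; inconclusive = at least half of replicates past the limit, but not all; inactive = fewer than half of replicates past the limit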
BB721 growth rt: retest: inhibitors of Vibrio harveyi BB721 growth; shares compounds with AI-2 QS modul; growth inhibition, % at 7.5 µM; actives 3% (n = 750); AID 2728; OD600 absorbance, 9 h;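 active = every replicate shows growth inhibition above 50%; inconclusive = at least half but not all replicates above 50% inhibition; inactive = under half of replicates above 50% inhibition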
JMH597 AI-2 mod: Vibrio harveyi AI-2 signaling luminescence modulation – JMH597 strain, confirmation; actives 97% (n = 750); shares compounds with AI-2 QS modul; AID 2736; Vibrio harveyi JMH597 AI-2 quorum sensing luminescence, 9 h; luxN and CqsS knockout, AI-2 only; inhibition, % at 7.5 µM;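 active = every replicate shows more than 75% inhibition of signal versus neutral control wells; inconclusive = half to three quarters of replicates exceed 75% inhibition; inactive = fewer than half of replicates exceed 75% inhibition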
Large screens that a line does not name were inactive (follow-up assays come after a bar, where shown). Rows were chosen to be rich in hits. Some 6.8% of all compounds tested hit in one or more screens of this group.

O=C(CCCCl)Nc1nc(-c2ccc3c(c2)OCCO3)cs1	none
CC1(c2ccc(OC(F)F)cc2)NC(=O)N(CC(=O)Nc2cccc(F)c2)C1=O (configuration not stated)	AI-2 QS modul -93 | JMH597 growth inactive | BB721 const-QS lum 95 | BB721 growth rt inactive | JMH597 AI-2 mod 97
O=C(O)c1cccc(Nc2nc(-c3cc4ccccc4oc3=O)cs2)c1	none (no result: core dimer inh)
CCOC(=O)CCC(NC(=O)c1ccc(NCN2C(=O)c3ccccc3C2=O)cc1)C(=O)OCC (configuration not stated)	none
CC1(c2ccc(OC(F)F)cc2)NC(=O)N(CC(=O)Nc2ccc(Cl)cc2F)C1=O (configuration not stated)	AI-2 QS modul -94 | JMH597 growth inactive | BB721 const-QS lum 96 | BB721 growth rt inactive | JMH597 AI-2 mod 96
O=C(CCl)Nc1ccc(N=Nc2ccccc2)cc1	AI-2 QS modul -91, HSF-1 act 68 (no result: core dimer inh, ALR inh) | JMH597 growth 74 | BB721 const-QS lum 100 | BB721 growth rt 103 | JMH597 AI-2 mod 99
CC1CCc2c(sc(Nc3nc4c(F)cccc4s3)c2C(N)=O)C1 (configuration not stated)	none
Cc1cccc(-c2noc(CCc3ccccc3)n2)c1	AI-2 QS modul -78 (no result: ALR inh) | JMH597 growth inactive | BB721 const-QS lum 94 | BB721 growth rt inactive | JMH597 AI-2 mod 96
CCOCCCNC(=O)C1CCCN(S(=O)(=O)c2ccc(-n3cnnn3)cc2)C1 (configuration not stated)	none
O=C(Nc1cnn(Cc2ccc(Cl)cc2)c1)c1cccs1	AI-2 QS modul -89 | JMH597 growth inactive | BB721 const-QS lum 96 | BB721 growth rt inactive | JMH597 AI-2 mod 97
O=C(Nc1ccc(Nc2ccccc2)cc1)c1cccc(F)c1	AI-2 QS modul -77, HSF-1 act 67 | JMH597 growth inactive | BB721 const-QS lum 86 | BB721 growth rt inactive | JMH597 AI-2 mod 90
COc1ccc(/C(N)=N/OC(=O)Cc2ccc(C)cc2)cc1	AI-2 QS modul -91 | JMH597 growth inactive | BB721 const-QS lum 95 | BB721 growth rt inactive | JMH597 AI-2 mod 97
CC(=O)NCCc1nc2ccccc2n1Cc1cccc(C)c1	none
Cc1cccc(C2c3[nH]c4ccccc4c3CCN2C(=O)c2cc(CC(C)C)[nH]c(=O)n2)n1 (configuration not stated)	none
CC(=O)c1cccc(NC(=O)COC(=O)c2ccccc2C)c1	AI-2 QS modul -90 | JMH597 growth inactive | BB721 const-QS lum 98 | BB721 growth rt inactive | JMH597 AI-2 mod 99
O=C(CCC1CCCCC1)Nc1ccccc1O	AI-2 QS modul -85, HSF-1 act 59, ALR inh 91 | JMH597 growth inactive | BB721 const-QS lum 94 | BB721 growth rt inactive | JMH597 AI-2 mod 94
Cc1ccc(O)c(NC(=O)CCC2CCCCC2)c1	AI-2 QS modul -84, HSF-1 act 151 | JMH597 growth inactive | BB721 const-QS lum 93 | BB721 growth rt inactive | JMH597 AI-2 mod 95
CCc1ccc(OCC(=O)Nc2ccncc2)c(Br)c1	AI-2 QS modul -81 | JMH597 growth inactive | BB721 const-QS lum inconclusive | BB721 growth rt inactive | JMH597 AI-2 mod 100
COC(=O)c1cc(OC)c(OC)cc1NC(=O)c1ccc(Br)o1	AI-2 QS modul inconclusive (no result: PHOSPHO1 inh) | JMH597 growth inactive | BB721 const-QS lum inactive | BB721 growth rt inactive | JMH597 AI-2 mod inactive
N#Cc1nc(-c2cccs2)oc1NCc1ccco1	none
Cc1cccc(NS(=O)(=O)c2ccc(Oc3ccccc3)cc2)n1	AI-2 QS modul -89 | JMH597 growth inactive | BB721 const-QS lum inactive | BB721 growth rt inactive | JMH597 AI-2 mod 96
CC(C)C(NC(=O)c1ccc(C(C)(C)C)cc1)C(=O)NCC1(N(C)C)CCCCC1 (configuration not stated)	none
CC(C)(C)c1ccc(OCC(=O)NN2Cc3ccccc3C2=N)cc1	AI-2 QS modul -89, HSF-1 act 92 | JMH597 growth inactive | BB721 const-QS lum inconclusive | BB721 growth rt inactive | JMH597 AI-2 mod 88
C(=N\NCc1ccccc1)/c1ccc2ncccc2c1	AI-2 QS modul -95 (no result: ALR inh) | JMH597 growth inactive | BB721 const-QS lum 98 | BB721 growth rt inactive | JMH597 AI-2 mod 99
Cc1cc(C(=O)Nn2cnc3ccccc3c2=O)ccc1[N+](=O)[O-]	AI-2 QS modul -86 | JMH597 growth inactive | BB721 const-QS lum 95 | BB721 growth rt inactive | JMH597 AI-2 mod 97
Cc1ccc(Cl)cc1NC(=O)CCNC(=O)N1CC(=O)Nc2ccccc21	none
O=C(Nc1ccc(-c2noc(CCc3ccccc3)n2)cc1)c1ccco1	AI-2 QS modul -81 (no result: ALR inh) | JMH597 growth inactive | BB721 const-QS lum 91 | BB721 growth rt 93 | JMH597 AI-2 mod 93
CC(NC(=O)/C=C/c1ccco1)c1nc2ccccc2n1Cc1c(Cl)cccc1Cl (configuration not stated)	none
O=C(NCc1ccccc1)c1cc(-c2cccc(O)c2)on1	AI-2 QS modul -82 | JMH597 growth inactive | BB721 const-QS lum 88 | BB721 growth rt inactive | JMH597 AI-2 mod 92
Cc1ccsc1C(=O)NCCc1c[nH]c2ccccc12	AI-2 QS modul -82 | JMH597 growth inactive | BB721 const-QS lum 92 | BB721 growth rt inactive | JMH597 AI-2 mod 94
CC(C)(C)NC(=O)C(c1ccc(O)cc1)N(C(=O)CCC(=O)Nc1ccccn1)c1ccc(F)cc1 (configuration not stated)	none
O=C(Nc1cc2c3c(c1)CC(=O)N3CCC2)C1CC1	none (no result: PHOSPHO1 inh)
O=C(Cc1ccc(Cl)cc1)Nc1ccc(S(=O)(=O)Nc2ncccn2)cc1	AI-2 QS modul -92 | JMH597 growth inactive | BB721 const-QS lum 98 | BB721 growth rt inactive | JMH597 AI-2 mod 99
COc1cc(C(=O)Nc2ccc3c(c2)OCO3)ccc1-n1cnnn1	none (no result: ALR inh)
COc1ccc(/C=C/C(=O)c2ccc(O)cc2)cc1	AI-2 QS modul -93, ALR inh 97 | JMH597 growth inactive | BB721 const-QS lum 97 | BB721 growth rt inactive | JMH597 AI-2 mod 97
COc1ccc([C@H]2Cc3cc(O)cc(O)c3C(=O)O2)cc1O	none (no result: AI-2 QS modul, PHOSPHO1 inh, core dimer inh, HSF-1 act, HSF1 inh)
Cc1ccsc1CNS(=O)(=O)c1ccc(F)cc1	none
COc1cc(NC(=S)N2CCc3ccccc3C2)cc(OC)c1	none (no result: ALR inh)
Cc1ccc(N2CC(C(=O)NCC3CCCO3)CC2=O)cc1Cl (configuration not stated)	none
O=C(c1ccoc1)N1CCCC(Nc2ccc(F)c(F)c2)C1 (configuration not stated)	none
NC1=NC(=O)/C(=C/c2cn(CCC(=O)O)nc2-c2ccc(F)cc2)S1	none (no result: ALR inh)

Screening data (PubChem BioAssay)
